Laboratory results as given in ChEMBL document CHEMBL4038273, “MAO enzymes inhibitory activity of new benzimidazole derivatives including hydrazone and propargyl side chains” (Eur J Med Chem, 2017).

Tests used:
Salmonella typhimurium [1] = test: Genotoxicity in Salmonella typhimurium TA98 assessed as increase in number of revertants at 1.25 mg/ml in presence of aroclor-1254-induced Sprague-Dawley rat liver microsomal S9 fraction by Ames-MPF assay relative to baseline; type: toxicity; settings: salmonella enterica subsp. enterica serovar typhimurium, microsomes
How it was run: (§1)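 AmesMPF 98/100 fluctuation format with S. typhimurium TA98 (frameshift) and TA100 (base-pair substitution), run with and without S9. Compounds were made up in DMSO at 0.156–5 mg/mL, six levels; solvent control was 4% DMSO. With S9, positive controls were 2-aminoanthracene at 1 µg/mL (TA98) and 2.5 µg/mL (TA100). Wells turned yellow by pH drop were scored positive. Fold over baseline is mean positive wells divided by (zero-dose mean + 1 SD). Student's t-test, p<0.05.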

Salmonella typhimurium [2] = test: Genotoxicity in Salmonella typhimurium TA100 assessed as increase in number of revertants at 0.625 mg/ml in absence of aroclor-1254-induced Sprague-Dawley rat liver microsomal S9 fraction by Ames-MPF assay relative to baseline; type: toxicity; settings: salmonella enterica subsp. enterica serovar typhimurium, microsomes; how it was run: as §1
Salmonella typhimurium [3] = test: Genotoxicity in Salmonella typhimurium TA100 assessed as increase in number of revertants at 2.5 mg/ml in absence of aroclor-1254-induced Sprague-Dawley rat liver microsomal S9 fraction by Ames-MPF assay relative to baseline; type: toxicity; settings: salmonella enterica subsp. enterica serovar typhimurium, microsomes; how it was run: as §1
Salmonella typhimurium [4] = test: Genotoxicity in Salmonella typhimurium TA100 assessed as increase in number of revertants at 0.156 mg/ml in absence of aroclor-1254-induced Sprague-Dawley rat liver microsomal S9 fraction by Ames-MPF assay relative to baseline; type: toxicity; settings: salmonella enterica subsp. enterica serovar typhimurium, microsomes; how it was run: as §1
Salmonella typhimurium [5] = test: Genotoxicity in Salmonella typhimurium TA100 assessed as increase in number of revertants at 0.3125 mg/ml in presence of aroclor-1254-induced Sprague-Dawley rat liver microsomal S9 fraction by Ames-MPF assay relative to baseline; type: toxicity; settings: salmonella enterica subsp. enterica serovar typhimurium, microsomes; how it was run: as §1
NIH3T3 = test: Cytotoxicity against mouse NIH/3T3 cells by MTT assay; type: cell-based
How it was run: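 NIH/3T3 mouse embryonic fibroblasts seeded at 1x10^4 cells per well and grown per supplier recommendations. Compounds tested over 0.0316-1000 µM by MTT reduction to formazan; IC50 determined.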

Salmonella typhimurium [6] = test: Genotoxicity in Salmonella typhimurium TA98 assessed as increase in number of revertants at 2.5 mg/ml in presence of aroclor-1254-induced Sprague-Dawley rat liver microsomal S9 fraction by Ames-MPF assay relative to baseline; type: toxicity; settings: salmonella enterica subsp. enterica serovar typhimurium, microsomes; how it was run: as §1
[7] = biological target: T1, Amine oxidase [flavin-containing] B (Homo sapiens, UniProt P27338); test: Inhibition of recombinant human MAO-B expressed in baculovirus infected BTI insect cells using tyramine as substrate pretreated for 30 mins followed by substrate addition incubated for 30 mins measured at 5 mins interval by horse-radish peroxidase/amplex red-based fluorometric method; type: cell-based
T1 sequence (P27338 whole entry): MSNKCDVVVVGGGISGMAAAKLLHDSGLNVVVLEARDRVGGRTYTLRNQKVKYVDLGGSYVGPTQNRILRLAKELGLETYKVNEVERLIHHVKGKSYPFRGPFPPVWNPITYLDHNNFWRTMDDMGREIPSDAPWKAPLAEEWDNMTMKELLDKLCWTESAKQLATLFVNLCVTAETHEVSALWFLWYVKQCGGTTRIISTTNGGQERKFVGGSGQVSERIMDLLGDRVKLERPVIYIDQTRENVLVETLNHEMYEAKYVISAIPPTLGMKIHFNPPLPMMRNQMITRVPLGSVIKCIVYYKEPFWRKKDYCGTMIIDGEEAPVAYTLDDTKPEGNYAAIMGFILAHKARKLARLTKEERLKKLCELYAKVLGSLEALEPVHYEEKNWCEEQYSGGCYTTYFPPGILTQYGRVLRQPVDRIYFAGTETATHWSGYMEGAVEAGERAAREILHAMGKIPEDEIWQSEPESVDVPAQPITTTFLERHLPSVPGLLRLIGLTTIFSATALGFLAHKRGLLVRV

Salmonella typhimurium [8] = test: Genotoxicity in Salmonella typhimurium TA100 assessed as increase in number of revertants at 2.5 mg/ml in presence of aroclor-1254-induced Sprague-Dawley rat liver microsomal S9 fraction by Ames-MPF assay relative to baseline; type: toxicity; settings: salmonella enterica subsp. enterica serovar typhimurium, microsomes; how it was run: as §1
Salmonella typhimurium [9] = test: Genotoxicity in Salmonella typhimurium TA98 assessed as increase in number of revertants at 0.3125 mg/ml in presence of aroclor-1254-induced Sprague-Dawley rat liver microsomal S9 fraction by Ames-MPF assay relative to baseline; type: toxicity; settings: salmonella enterica subsp. enterica serovar typhimurium, microsomes; how it was run: as §1
Salmonella typhimurium [10] = test: Genotoxicity in Salmonella typhimurium TA100 assessed as increase in number of revertants at 1.25 mg/ml in presence of aroclor-1254-induced Sprague-Dawley rat liver microsomal S9 fraction by Ames-MPF assay relative to baseline; type: toxicity; settings: salmonella enterica subsp. enterica serovar typhimurium, microsomes; how it was run: as §1
[11] = biological target: T2, Amine oxidase [flavin-containing] A (Homo sapiens, UniProt P21397); test: Inhibition of recombinant human MAO-A expressed in baculovirus infected BTI insect cells using tyramine as substrate pretreated for 30 mins followed by substrate addition incubated for 30 mins measured at 5 mins interval by horse-radish peroxidase/amplex red-based fluorometric method
T2 sequence (P21397 whole entry): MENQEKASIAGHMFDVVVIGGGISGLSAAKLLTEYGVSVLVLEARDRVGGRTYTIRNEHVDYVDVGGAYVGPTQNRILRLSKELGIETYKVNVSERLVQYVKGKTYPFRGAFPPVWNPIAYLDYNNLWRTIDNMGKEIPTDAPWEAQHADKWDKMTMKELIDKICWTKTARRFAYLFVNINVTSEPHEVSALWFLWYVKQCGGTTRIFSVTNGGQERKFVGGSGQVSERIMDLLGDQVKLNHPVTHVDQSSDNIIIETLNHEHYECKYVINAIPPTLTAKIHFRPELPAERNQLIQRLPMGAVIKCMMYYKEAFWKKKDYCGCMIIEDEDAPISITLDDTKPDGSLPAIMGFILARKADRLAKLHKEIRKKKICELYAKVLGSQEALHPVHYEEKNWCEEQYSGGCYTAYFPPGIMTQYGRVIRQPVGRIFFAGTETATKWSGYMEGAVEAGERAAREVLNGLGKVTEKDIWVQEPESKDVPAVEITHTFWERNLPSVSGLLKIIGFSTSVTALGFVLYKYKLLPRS
How it was run: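 Recombinant hMAO-A (0.5 U/mL stock) or hMAO-B (0.64 U/mL stock) in phosphate buffer, preincubated with inhibitor (solutions 10^-3 to 10^-9 M in 2% DMSO) for 30 min at 37°C. Background-subtracted against DMSO control; quadruplicate.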

Salmonella typhimurium [12] = test: Genotoxicity in Salmonella typhimurium TA98 assessed as increase in number of revertants at 0.156 mg/ml in presence of aroclor-1254-induced Sprague-Dawley rat liver microsomal S9 fraction by Ames-MPF assay relative to baseline; type: toxicity; settings: salmonella enterica subsp. enterica serovar typhimurium, microsomes; how it was run: as §1
Homo sapiens = organism: Homo sapiens; test: Selectivity index, ratio of IC50 for recombinant human MAO-A expressed in baculovirus infected BTI insect cells to IC50 for recombinant human MAO-B expressed in baculovirus infected BTI insect cells
How it was run: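 Selectivity index calculated as IC50(MAO-A)/IC50(MAO-B), with both IC50 values from the fluorometric tyramine/HRP/Amplex Red inhibition assay.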

Salmonella typhimurium [13] = test: Genotoxicity in Salmonella typhimurium TA98 assessed as increase in number of revertants at 5 mg/ml in presence of aroclor-1254-induced Sprague-Dawley rat liver microsomal S9 fraction by Ames-MPF assay relative to baseline; type: toxicity; settings: salmonella enterica subsp. enterica serovar typhimurium, microsomes; how it was run: as §1

IC50 [7] | IC50 [11] | SMILES | fold change (FC) (Salmonella typhimurium [1]) | fold change (FC) (Salmonella typhimurium [2]) | fold change (FC) (Salmonella typhimurium [3]) | fold change (FC) (Salmonella typhimurium [4]) | fold change (FC) (Salmonella typhimurium [5]) | IC50 (NIH3T3) | fold change (FC) (Salmonella typhimurium [6]) | fold change (FC) (Salmonella typhimurium [8]) | fold change (FC) (Salmonella typhimurium [9]) | fold change (FC) (Salmonella typhimurium [10]) | fold change (FC) (Salmonella typhimurium [12]) | Ratio IC50 (Homo sapiens) | fold change (FC) (Salmonella typhimurium [13])
0.075 µM | 9.59 µM | C#CCn1c(-c2ccc(C(=O)N/N=C/c3cccnc3)cc2)nc2ccccc21 | 0.52 | 0.84 | 0.74 | 0.74 | 0.27 | 316 µM | 0.52 | 0.27 | 0.35 | 0.33 | 0.35 | 128 | 0
0.136 µM | 0.851 µM | C#CCn1c(-c2ccc(C(=O)N/N=C/c3ccc(F)cc3)cc2)nc2ccccc21 | 2.13 | 0.69 | 1.78 | 0.89 | 0.49 | ≥ 1000 µM | 2.95 | 1.88 | 2.13 | 1.46 | 1.3 | 6.26 | 3.07
